High-throughput results deposited in PubChem by several laboratories.
IMP-1 inh: blocks Pseudomonas aeruginosa IMP-1 metallo-beta-lactamase. purified IMP-1, nitrocefin hydrolysis, epi-absorbance fluorescence. AID 1556. inhibition, % at 5.6 µM. 290,000 tested, 0.45% active;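 active means inhibition above the mean plus 3 SD of all compounds in the same screening run, cut at about 4.5% in these data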;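 further: 0% = IMP-1 with DMSO and 100% = DMSO wells lacking enzyme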
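Assay system: purified IMP-1; Quantity: IMP-1 0.2 nM before substrate addition; Medium: HEPES buffer pH 7.1 with ZnSO4 and Brij 35; Incubation: 15 min enzyme–compound preincubation, then 25 min nitrocefin reaction, 25 °C; Signal: fluorescence quenching readout, ex 480/em 530 nm; Controls: DMSO with and without IMP-1; Repeats: singlicate testing.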
MEKK2 WT-MEK5: raises or lowers MEK5 binding to wildtype human MEKK2 PB1 domain | Q9Y2U5 | 290,000 tested, 1.1% active | binding response (% of control), % at 10 µM | bead flow cytometry, Alexa488-MEK5 binding to MEKK2 WT; actives lie on both sides | AID 1531; in the data active means binding response below about 67% or above about 130%
MEKK3 PB1 HTS: raises or lowers MEK5 binding to the human MEKK3 PB1 domain; binding response (% of control), % at 10 µM; Q99759; bead-based flow cytometry, Alexa488-MEK5 binding to MEKK3; actives lie on both sides; 0 = blocked by unlabeled MEK5, 100 = vehicle; 290,000 tested, 1.4% active;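 active means binding response more than 3 SD above or below the average of its plate-row segment, actives on both sides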;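 further: Alexa488 bead fluorescence after subtracting the streptavidin-only scavenger bead signal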
Target sequence (Q99759 whole entry, looked up, the tested form may be a part): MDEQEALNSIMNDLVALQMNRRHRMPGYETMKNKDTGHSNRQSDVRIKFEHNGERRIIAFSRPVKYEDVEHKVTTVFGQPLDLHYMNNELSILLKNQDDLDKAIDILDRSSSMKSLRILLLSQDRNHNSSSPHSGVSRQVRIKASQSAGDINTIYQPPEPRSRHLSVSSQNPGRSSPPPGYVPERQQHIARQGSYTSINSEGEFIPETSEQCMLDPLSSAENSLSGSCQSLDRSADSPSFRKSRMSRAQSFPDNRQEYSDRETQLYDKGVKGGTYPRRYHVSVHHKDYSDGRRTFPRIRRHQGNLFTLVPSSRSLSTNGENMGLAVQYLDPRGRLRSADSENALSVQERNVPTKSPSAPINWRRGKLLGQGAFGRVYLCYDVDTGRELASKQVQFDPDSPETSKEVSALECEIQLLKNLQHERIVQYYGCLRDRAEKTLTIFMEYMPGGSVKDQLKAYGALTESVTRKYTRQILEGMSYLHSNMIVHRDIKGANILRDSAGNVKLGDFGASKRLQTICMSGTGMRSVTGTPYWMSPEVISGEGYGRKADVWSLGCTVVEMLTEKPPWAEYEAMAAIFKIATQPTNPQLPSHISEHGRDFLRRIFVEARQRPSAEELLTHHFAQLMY
MEKK2 mut-MEK5: signal of MEK5 binding to mutant human MEKK2 PB1 domain; bead flow cytometry, Alexa488-MEK5 binding to MEKK2 mutant; percent response, % at 10 µM; 290,000 tested, 0.35% active; AID 1530; in the data active means percent response above about 24%, passing the limit was not always enough
VIM-2 inhibitor: blocks Pseudomonas aeruginosa VIM-2 metallo-beta-lactamase | 290,000 tested, 0.89% active | purified VIM-2, nitrocefin hydrolysis, epi-absorbance fluorescence | inhibition, % at 5.6 µM;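 active means inhibition above the mean of all tested compounds plus 3 SD, cutoff set per screening run, cut at about 7.5% in these data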;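 further: red hydrolysis product quenches plate fluorescence so inhibitors raise well fluorescence; 0% = enzyme with DMSO and 100% = DMSO without enzyme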
MEKK2wt confirm: raises or lowers MEK5 binding to wildtype human MEKK2, retest | 5,900 tested, 2.4% active | shares compounds with MEKK3 PB1 HTS | bead flow cytometry, Alexa488-MEK5 binding to MEKK2 WT; actives lie on both sides | binding response (% of control), % at 10 µM; in the data active means binding response below about 16% or above about 210%; inactive means in between
MEKK2mut confirm: signal of MEK5 binding to mutant human MEKK2, retest; shares compounds with MEKK3 PB1 HTS; bead flow cytometry, Alexa488-MEK5 binding to MEKK2 mutant; percent response, % at 10 µM; 5,900 tested, 2% active; in the data active means percent response mostly above about 71%, no sharp cut-off; inactive means mostly below about 38%;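 further: higher means compound restores mutant binding toward wildtype level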
MEKK3 confirm: confirmation of inhibitors of MEK5 binding to human MEKK3; bead flow cytometry, Alexa488-MEK5 binding to MEKK3; stronger effect = lower value; shares compounds with MEKK3 PB1 HTS; 5,900 tested, 1.8% active; AID 1894; binding response (% of control), % at 10 µM;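 active means binding response below 72% of control, or above a set upper limit, though filed actives all read lower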;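 further: 100% = DMSO only wells and 0% = binding blocked by excess unlabeled MEK5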
Active calls of the source: *; [ ] = dose if it differs, or a comment. In the library only some 3.4% were active in any assay of this set; here they are far more common.

Screening Cc1ccc(C(=O)COC(=O)c2c(C)cc(=O)oc2C)cc1[N+](=O)[O-] returned IMP-1 inh 1, MEKK2 WT-MEK5 106, MEKK3 PB1 HTS 160*, MEKK2 mut-MEK5 1, VIM-2 inhibitor -3, MEKK2wt confirm 105, MEKK2mut confirm 8 and MEKK3 confirm 102.
Screening CCOC(=O)c1sc2nc(CSc3ccccc3)nc(N3CCCN(C)CC3)c2c1C returned IMP-1 inh -1, MEKK2 WT-MEK5 134, MEKK3 PB1 HTS 130*, MEKK2 mut-MEK5 1, VIM-2 inhibitor 2, MEKK2wt confirm 158, MEKK2mut confirm 21 and MEKK3 confirm 104.
`C=CCn1c(SCC(=O)NC2CCCCC2)nnc1-c1sc(N)nc1C` gave IMP-1 inh -1, MEKK2 WT-MEK5 3.0*[inhibitor], MEKK3 PB1 HTS 3.0*[inhibitor], MEKK2 mut-MEK5 -13, VIM-2 inhibitor -2, MEKK2wt confirm 97, MEKK2mut confirm 2 and MEKK3 confirm 104.
CCCCN(C)CCNC(=O)c1ccc(Cn2c(=S)[nH]c3ccc(Br)cc3c2=O)cc1 was read as IMP-1 inh -4, MEKK2 WT-MEK5 171*, MEKK3 PB1 HTS 108, MEKK2 mut-MEK5 34, VIM-2 inhibitor -3, MEKK2wt confirm 191, MEKK2mut confirm 55 and MEKK3 confirm 114.
Screening Cc1cccc(N2CCN(C(=O)CN3C(=O)C4CC=CCC4C3=O)CC2)c1C (configuration not stated) returned IMP-1 inh -3, MEKK2 WT-MEK5 85, MEKK3 PB1 HTS 67*[inhibitor], MEKK2 mut-MEK5 -2, VIM-2 inhibitor -2, MEKK2wt confirm 96, MEKK2mut confirm 4 and MEKK3 confirm 101.
For Cc1cc(=O)oc2c(CN(C)Cc3ccccc3)c(O)ccc12 the results were IMP-1 inh -6, MEKK2 WT-MEK5 67, MEKK3 PB1 HTS 80, MEKK2 mut-MEK5 -39 and VIM-2 inhibitor 0.
For CSc1ncccc1C(=O)OCC(=O)NC(C)(C)C the results were IMP-1 inh -2, MEKK2 WT-MEK5 96, MEKK3 PB1 HTS 93, MEKK2 mut-MEK5 -2 and VIM-2 inhibitor 1.
`CC(CCc1ccc(O)cc1)NCCC(c1ccccc1)c1ccccc1` (configuration not stated) gave IMP-1 inh -1, MEKK2 WT-MEK5 144*, MEKK3 PB1 HTS 106, MEKK2 mut-MEK5 20, VIM-2 inhibitor 0, MEKK2wt confirm 139, MEKK2mut confirm 21 and MEKK3 confirm 105.
`CCN(CC)CCNC(=O)CS(=O)Cc1nc(-c2ccc(Cl)cc2)oc1C` (configuration not stated) gave IMP-1 inh -2, MEKK2 WT-MEK5 62, MEKK3 PB1 HTS 49*[inhibitor], MEKK2 mut-MEK5 -21, VIM-2 inhibitor -2, MEKK2wt confirm 111, MEKK2mut confirm 12 and MEKK3 confirm 109.
CN(C)c1cccc2c(S(=O)(=O)NCc3ccc(S(N)(=O)=O)cc3)cccc12 was read as IMP-1 inh -2, MEKK2 WT-MEK5 103, MEKK3 PB1 HTS 105, MEKK2 mut-MEK5 3 and VIM-2 inhibitor -1.
For CCN(CC)CCNc1nc2c(c(=O)n(C)c(=O)n2C)n1C/C=C(/C)Cl the results were IMP-1 inh -2, MEKK2 WT-MEK5 106, MEKK3 PB1 HTS 102, MEKK2 mut-MEK5 5 and VIM-2 inhibitor 1.
For Cc1nn(-c2ccccc2)c(C)c1/C=N/NC(=O)c1cccs1 the results were IMP-1 inh -4, MEKK2 WT-MEK5 100, MEKK3 PB1 HTS 133*, MEKK2 mut-MEK5 -1, VIM-2 inhibitor -3, MEKK2wt confirm 104, MEKK2mut confirm 1 and MEKK3 confirm 104.
Cc1cc2nc(C)n3c4ccccc4nc3n2n1 was read as IMP-1 inh -4, MEKK2 WT-MEK5 101, MEKK3 PB1 HTS 102, MEKK2 mut-MEK5 7 and VIM-2 inhibitor 7.
For O=C1OC(c2cccc([N+](=O)[O-])c2)C2(CCCC2)C(=O)C12CCCCC2 (configuration not stated) the results were IMP-1 inh -4, MEKK2 WT-MEK5 104, MEKK3 PB1 HTS 142*, MEKK2 mut-MEK5 0, VIM-2 inhibitor -4, MEKK2wt confirm 93, MEKK2mut confirm -4 and MEKK3 confirm 95.
For Cc1nnc(NC(=O)c2cccc(S(=O)(=O)N3CC(c4ccccc4)CC3=O)c2)s1 (configuration not stated) the results were IMP-1 inh -5, MEKK2 WT-MEK5 98, MEKK3 PB1 HTS 98, MEKK2 mut-MEK5 1 and VIM-2 inhibitor -2.
`CC(NS(=O)(=O)c1ccc(Cl)cc1)C(=O)NCCC1=CCCCC1` (configuration not stated) gave IMP-1 inh -1, MEKK2 WT-MEK5 100, MEKK3 PB1 HTS 101, MEKK2 mut-MEK5 7 and VIM-2 inhibitor -3.
`NC(=O)COC(=O)c1ccccc1OCc1ccccc1` gave IMP-1 inh -5, MEKK2 WT-MEK5 96, MEKK3 PB1 HTS 103, MEKK2 mut-MEK5 -10 and VIM-2 inhibitor -3.
Cc1nn(Cc2ccccc2Cl)c(C)c1C(=O)N1CCN(c2ccccc2)CC1 was read as IMP-1 inh -2, MEKK2 WT-MEK5 106, MEKK3 PB1 HTS 103, MEKK2 mut-MEK5 2 and VIM-2 inhibitor -3.
`Cc1cccc(NC(=O)COC(=O)c2cc(C)oc2C)c1` gave IMP-1 inh -1, MEKK2 WT-MEK5 114, MEKK3 PB1 HTS 129*, MEKK2 mut-MEK5 4, VIM-2 inhibitor -1, MEKK2wt confirm 105, MEKK2mut confirm 2 and MEKK3 confirm 103.
Screening Cc1cc(C)c2cc(C#N)c(NCCOC(=O)c3ccccc3C)nc2c1 returned IMP-1 inh -1 and VIM-2 inhibitor -3.
For CCCCSc1nc2sc3c(c2c(=O)[nH]1)CCC3 the results were IMP-1 inh -3, MEKK2 WT-MEK5 101, MEKK3 PB1 HTS 100, MEKK2 mut-MEK5 -2 and VIM-2 inhibitor -3.
